Measurements reported in ChEMBL document CHEMBL3822384, “2-(3-Methoxyphenyl)quinazoline Derivatives: A New Class of Direct Constitutive Androstane Receptor (CAR) Agonists” (J Med Chem, 2016).

What was measured:
Assay type in all cases: cell-based; call rule not given here
HepG2 = experiment: Cytotoxicity against human HepG2 cells assessed as cell viability after 24 hrs by MTS assay; details: hepg2, 24 h
[1] = target: T1, Nuclear receptor subfamily 1 group I member 3 (Homo sapiens, UniProt Q14994); experiment: Agonist activity at human CAR expressed in human HepG2 cells assessed as upregulation of CYP2B6 mRNA expression at 1 uM after 24 hrs by qRT-PCR method; details: hepg2, 24 h
T1 sequence (Q14994 whole entry): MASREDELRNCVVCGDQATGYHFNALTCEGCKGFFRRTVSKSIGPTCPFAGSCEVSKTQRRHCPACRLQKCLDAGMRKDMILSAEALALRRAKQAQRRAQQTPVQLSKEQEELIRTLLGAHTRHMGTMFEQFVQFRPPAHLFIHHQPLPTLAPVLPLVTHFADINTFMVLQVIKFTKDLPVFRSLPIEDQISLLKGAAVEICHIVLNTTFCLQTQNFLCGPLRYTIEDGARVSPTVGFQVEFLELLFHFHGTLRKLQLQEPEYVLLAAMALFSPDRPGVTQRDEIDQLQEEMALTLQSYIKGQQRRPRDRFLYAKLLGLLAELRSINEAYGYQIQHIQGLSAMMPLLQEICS

[2] = target: T1, Nuclear receptor subfamily 1 group I member 3; experiment: Agonist activity at CAR expressed in human HepG2 cells at 1 to 20 uM after 48 hrs by p(ER6)3-luciferase reporter gene assay; details: hepg2, 48 h
Method in brief: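 HepG2 cells transiently co-transfected with p(ER6)3-luc reporter, wild-type CAR expression vector and pRL-TK normalization plasmid; after 24 h stabilization, treated with compounds or vehicle (DMSO 0.1%, v/v) for 48 h. Firefly and Renilla luciferase read; fold change versus vehicle (set to 1), means ± SD of triplicates from a representative experiment.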

AHR = target: T2, AHR (Homo sapiens, UniProt P35869); experiment: (§1) Agonist activity at AHR expressed in human HepG2 cells after 24 hrs by pXRE-luciferase reporter gene assay; details: human, HepG2 cells expressing AHR; read-out: Imax
T2 sequence (P35869 whole entry): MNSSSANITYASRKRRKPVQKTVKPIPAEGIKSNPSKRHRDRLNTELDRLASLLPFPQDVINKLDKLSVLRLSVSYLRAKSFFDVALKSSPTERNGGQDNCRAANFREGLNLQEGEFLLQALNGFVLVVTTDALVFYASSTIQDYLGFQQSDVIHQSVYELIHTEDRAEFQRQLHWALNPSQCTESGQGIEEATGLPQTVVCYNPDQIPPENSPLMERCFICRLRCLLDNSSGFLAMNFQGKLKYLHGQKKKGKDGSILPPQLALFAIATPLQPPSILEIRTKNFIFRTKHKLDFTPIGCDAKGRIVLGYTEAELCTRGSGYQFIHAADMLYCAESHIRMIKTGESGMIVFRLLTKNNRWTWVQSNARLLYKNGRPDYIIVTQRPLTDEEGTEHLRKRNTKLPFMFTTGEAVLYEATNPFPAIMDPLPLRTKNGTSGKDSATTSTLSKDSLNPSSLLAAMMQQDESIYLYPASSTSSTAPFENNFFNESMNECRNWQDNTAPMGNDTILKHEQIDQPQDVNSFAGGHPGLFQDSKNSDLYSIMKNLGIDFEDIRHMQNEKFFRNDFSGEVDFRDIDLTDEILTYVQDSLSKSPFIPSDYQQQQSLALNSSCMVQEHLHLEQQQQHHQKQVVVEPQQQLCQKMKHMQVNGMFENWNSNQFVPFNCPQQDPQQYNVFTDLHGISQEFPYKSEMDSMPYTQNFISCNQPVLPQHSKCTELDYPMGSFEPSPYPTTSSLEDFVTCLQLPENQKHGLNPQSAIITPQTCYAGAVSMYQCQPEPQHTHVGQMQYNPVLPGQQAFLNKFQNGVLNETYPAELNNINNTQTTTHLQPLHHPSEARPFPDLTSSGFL

[3] = target: T3, Aryl hydrocarbon receptor (Homo sapiens, UniProt P35869); experiment: as §1
T3 sequence (P35869 whole entry): T2 sequence (P35869 whole entry)

Activity [1]	Activity [2]	SMILES	Activity (HepG2)	Emax at 24 h (AHR) [%]	EC50 [3] [nM]
Active	Active	Clc1ccc(-c2nc3sccn3c2/C=N/OCc2ccc(Cl)c(Cl)c2)cc1	Non-toxic		
	Active	COc1cccc(-c2nc(O)c3ccccc3n2)c1			
		Cc1ccc2cc3c(ccc4ccccc43)c3c2c1CC3 [3-METHYLCHOLANTHRENE]		119	490
		Clc1cc2c(cc1Cl)Oc1cc(Cl)c(Cl)cc1O2 [2,3,7,8-TETRACHLORODIBENZO-P-DIOXIN]		59	
